In ChEMBL document CHEMBL3227985, “N-Alkylated 2-aminotetralins: central dopamine-receptor stimulating activity” (J Med Chem, 1979):
The source made the active and inactive calls. The rule behind the calls is not given here.

Assays:
[1] = system: Rattus norvegicus; test: Toxicity in sc dosed Sprague-Dawley rat assessed as gross behaviour at ED50; type: organism-based; conditions: in vivo
[2] = system: Rattus norvegicus; test: Central serotonin receptor stimulating activity in Sprague-Dawley rat assessed as reduction in 5-HTP accumulation in hemispheral portion of cerebrum at 2 umol/kg, sc by spectrophotometric method; type: functional, organism-based
Summary of the method: (§1)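 Male Sprague-Dawley rats (200-350 g), reserpinized. Compounds dissolved in saline immediately before use, neutral pH, 10 mL/kg, given sc over a dose range. Aromatic-L-amino-acid decarboxylase inhibited (100 mg/kg). Dopa and 5-HTP accumulation measured spectrophotometrically in striatum, limbic forebrain and remaining hemispheral portions. ED50 = dose giving 50% of maximal reduction versus control portions, estimated from dose-response curves. Experiments run 9–12 a.m.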

[3] = system: Rattus norvegicus; test: Central noradrenaline receptor stimulating activity in Sprague-Dawley rat assessed as reduction in DOPA accumulation in hemispheral portion of cerebrum at 2 umol/kg, sc by spectrophotometric method; type: functional, organism-based; summary of the method: as §1
[4] = system: Rattus norvegicus; test: Central serotonin receptor stimulating activity in Sprague-Dawley rat assessed as reduction in 5-HTP accumulation in striatum of brain at 2 umol/kg, sc by spectrophotometric method; type: functional, organism-based; summary of the method: as §1
[5] = system: Rattus norvegicus; test: Central serotonin receptor stimulating activity in Sprague-Dawley rat assessed as reduction in 5-HTP accumulation in limbic region of brain at 2 umol/kg, sc by spectrophotometric method; type: functional, organism-based; conditions: Limbic system; summary of the method: as §1
[6] = system: Rattus norvegicus; test: Central dopamine receptor stimulating activity in Sprague-Dawley rat assessed as reduction in DOPA accumulation in limbic region of brain at 2 umol/kg, sc by spectrophotometric method; type: functional; conditions: Limbic system; summary of the method: as §1
[7] = system: Rattus norvegicus; test: Central dopamine receptor stimulating activity in Sprague-Dawley rat assessed as reduction in DOPA accumulation in striatum of brain at 2 umol/kg, sc by spectrophotometric method; type: functional; summary of the method: as §1
[8] = system: Rattus norvegicus; test: Central dopamine receptor stimulating activity in reserpenized Sprague-Dawley rat assessed as latency period of motor activity at 2 umol/kg, sc measured 6 hrs post-reserpine challenge by motility meter analysis; type: functional
Summary of the method: (§2)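 Male Sprague-Dawley rats (200-350 g) given reserpine 10 mg/kg ip 6 h before testing. Drug in saline, 2 µmol/kg sc in the neck. Rats then placed singly in photocell motility meters. Counts recorded per 5-min period until effect ceased (<10 counts/5 min), giving duration and AUC. Means of four to six recordings. Testing 1–6 p.m.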

[9] = system: Rattus norvegicus; test: Central dopamine receptor stimulating activity in reserpenized Sprague-Dawley rat assessed as duration of action of motor activity at 2 umol/kg, sc measured 6 hrs post-reserpine challenge by motility meter analysis; type: functional; summary of the method: as §2

SMILES | Activity [1] | Activity [2] | Activity [3] | Activity [4] | Activity [5] | ED50 [6] [µmol/kg] | ED50 [7] [µmol/kg] | Time [8] [min] | Time [9] [min]
CNC1CCc2c(cccc2OC)C1.Cl (stereo not drawn) | Non-toxic | inactive | inactive | inactive | inactive |  |  |  | 
CCCCCNC1CCc2c(cccc2OC)C1.Cl (stereo not drawn) | Non-toxic | inactive | inactive | inactive | inactive |  |  |  | 
CCCNC1CCc2c(cccc2OC)C1.Cl (stereo not drawn) | Non-toxic | inactive | inactive | inactive | inactive | 0.37 | 0.43 |  | 
COc1cccc2c1CCC(NC(C)C)C2.Cl (stereo not drawn) | Non-toxic | inactive | inactive | inactive | inactive | > 5 |  |  | 
CCNC1CCc2c(cccc2OC)C1.Cl (stereo not drawn) | Non-toxic | inactive | inactive | inactive | inactive |  |  |  | 
CCCN(CC)C1CCc2c(cccc2OC)C1.Cl (stereo not drawn) | Non-toxic | inactive | inactive | inactive | inactive | 0.065 | 0.062 | 13 | 96
Br.CCN(C)C1CCc2c(O)cccc2C1 (stereo not drawn) | Non-toxic | inactive | inactive | inactive | inactive | 0.074 | 0.053 | 3 | 31
CCCCN(CCC)C1CCc2c(cccc2OC)C1.Cl (stereo not drawn) | Non-toxic | inactive | inactive | inactive | inactive | 0.04 | 0.036 | 14 | 106
CCCCCN(C)C1CCc2c(cccc2OC)C1.Cl (stereo not drawn) | Non-toxic | inactive | inactive | inactive | inactive |  |  |  | 
CCN(CC)C1CCc2c(cccc2OC)C1.Cl (stereo not drawn) | Non-toxic | inactive | inactive | inactive | inactive |  |  |  | 
Br.CCCCNC1CCc2c(O)cccc2C1 (stereo not drawn) | Non-toxic | inactive | inactive | inactive | inactive | > 5 |  |  | 
CCCCNC1CCc2c(cccc2OC)C1.Cl (stereo not drawn) | Non-toxic | inactive | inactive | inactive | inactive |  |  |  | 
CCCN(CCc1ccccc1)C1CCc2c(O)cccc2C1.Cl (stereo not drawn) | Non-toxic | inactive | inactive | inactive | inactive | 0.022 | 0.017 | 0 | 53
CCCN(CCC)C1CCc2c(ccc(OC)c2OC)C1.Cl (stereo not drawn) | Non-toxic | inactive | inactive | inactive | inactive | 0.057 | 0.058 |  | 
COc1cccc2c1CCC(N1CCCCC1)C2.Cl (stereo not drawn) | Non-toxic | inactive | inactive | inactive | inactive |  |  |  | 
CCCCCN(CCC)C1CCc2c(O)cccc2C1.Cl (stereo not drawn) | Non-toxic | inactive | inactive | inactive | inactive | 0.01 | 0.019 | 0 | 75
Br.CC(C)NC1CCc2c(O)cccc2C1 (stereo not drawn) | Non-toxic | inactive | inactive | inactive | inactive | > 5 |  |  | 
Br.CCCCCN(C)C1CCc2c(O)cccc2C1 (stereo not drawn) | Non-toxic | inactive | inactive | inactive | inactive | 0.37 | 0.28 |  | 

SMILES | Activity [1] | Activity [2] | Activity [3] | Activity [4] | Activity [5] | ED50 [6] [µmol/kg] | ED50 [7] [µmol/kg] | Time [8] [min] | Time [9] [min]
CCCN(CCC)C1CCc2c(cccc2OC)C1.Cl (stereo not drawn) | Non-toxic | inactive | inactive | inactive | inactive | 0.013 | 0.018 | 15 | 122
COc1cccc2c1CCC(N)C2.Cl (stereo not drawn) | Non-toxic | inactive | inactive | inactive | inactive |  |  |  | 
Br.CN(C)C1CCc2c(O)cccc2C1 (stereo not drawn) | Non-toxic | inactive | inactive | inactive | inactive | 0.39 | 0.19 |  | 
Br.CCCN(C(C)C)C1CCc2c(O)cccc2C1 (stereo not drawn) | Non-toxic | inactive | inactive | inactive | inactive | 0.07 | 0.087 | 4 | 55
CCCN(CC(C)(C)C)C1CCc2c(O)cccc2C1.Cl (stereo not drawn) | Non-toxic | inactive | inactive | inactive | inactive | 0.2 | 0.12 | 9 | 68
Br.CCCN(C)C1CCc2c(O)cccc2C1 (stereo not drawn) | Non-toxic | inactive | inactive | inactive | inactive | 0.023 | 0.029 | 0 | 73
Br.CCCCN(CCCC)C1CCc2c(O)cccc2C1 (stereo not drawn) | Non-toxic | inactive | inactive | inactive | inactive | 2.9 | 2.7 |  | 
CCCCN(CCCC)C1CCc2c(cccc2OC)C1.Cl (stereo not drawn) | Non-toxic | inactive | inactive | inactive | inactive |  |  |  | 
Br.CCCCCNC1CCc2c(O)cccc2C1 (stereo not drawn) | Non-toxic | inactive | inactive | inactive | inactive | > 5 |  |  | 
CCN(C)C1CCc2c(cccc2OC)C1.Cl (stereo not drawn) | Non-toxic | inactive | inactive | inactive | inactive |  |  |  | 
CCCN(CCc1ccccc1)C1CCc2c(cccc2OC)C1.Cl (stereo not drawn) | Non-toxic | inactive | inactive | inactive | inactive | 0.29 | 0.24 |  | 
Br.CNC1CCc2c(O)cccc2C1 (stereo not drawn) | Non-toxic | inactive | inactive | inactive | inactive | 1.1 | 1.2 |  | 
Br.Oc1cccc2c1CCC(N1CCCCC1)C2 (stereo not drawn) | Non-toxic | inactive | inactive | inactive | inactive | > 5 |  |  | 
CCCN(C(C)C)C1CCc2c(cccc2OC)C1.Cl (stereo not drawn) | Non-toxic | inactive | inactive | inactive | inactive |  |  |  | 
CCCN(CC(C)(C)C)C1CCc2c(cccc2OC)C1.Cl (stereo not drawn) | Non-toxic | inactive | inactive | inactive | inactive | 0.19 | 0.19 |  | 
COc1cccc2c1CCC(N(C)C)C2.Cl (stereo not drawn) | Non-toxic | inactive | inactive | inactive | inactive |  |  |  | 
Br.NC1CCc2c(O)cccc2C1 (stereo not drawn) | Non-toxic | inactive | inactive | inactive | inactive | > 5 |  |  | 
